From ChEMBL document CHEMBL3352082, “Pyrazole derivatives as potent inhibitors of c-Jun N-terminal kinase: synthesis and SAR studies” (Bioorg Med Chem, 2014)

What was measured:
[1] = system: Rattus norvegicus; assay: Antiinflammatory activity in po dosed rat paw edema model assessed as inhibition of carrageenan-induced paw edema administered 1 hr prior to carrageenan challenge measured after 1 hr
[2] = biological target: Mitogen-activated protein kinase 8 (Homo sapiens, UniProt P45983); assay: Inhibition of FLAG-tagged JNK-1 (unknown origin) transfected in African green monkey COS cells by SDS-PAGE analysis; type: cell-based
Method in brief: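 COS cells transfected with FLAG-tagged JNK-1 and exposed to 0.5 M sorbitol for 30 min to activate JNK-1. FLAG-JNK immunoprecipitated with GST-ATF2 substrate, and the precipitate pretreated with compound and incubated in buffer B. Phosphorylated substrate separated by SDS–PAGE, visualized by autoradiography and quantified by Cerenkov counting through a kinase profiler service.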

[3] = system: Rattus norvegicus; assay: Antiinflammatory activity in po dosed rat paw edema model assessed as inhibition of carrageenan-induced paw edema administered 1 hr prior to carrageenan challenge measured after 2 hrs
[4] = system: Rattus norvegicus; assay: Antiinflammatory activity in po dosed rat paw edema model assessed as inhibition of carrageenan-induced paw edema administered 1 hr prior to carrageenan challenge measured after 4 hrs
[5] = system: Rattus norvegicus; assay: Antiinflammatory activity in po dosed rat paw edema model assessed as inhibition of carrageenan-induced paw edema administered 1 hr prior to carrageenan challenge measured after 3 hrs
[6] = system: Rattus norvegicus; assay: Antiinflammatory activity in rat paw edema model assessed as inhibition of carrageenan-induced paw edema at 50 mg/kg, po administered 1 hr prior to carrageenan challenge measured after 4 hrs
[7] = system: Rattus norvegicus; assay: Antiinflammatory activity in rat paw edema model assessed as inhibition of carrageenan-induced paw edema at 50 mg/kg, po administered 1 hr post carrageenan challenge measured after 1 hr; type: functional; details: in the assay text read “1 hr prior to carrageenan challenge” for “1 hr post carrageenan challenge”
Method in brief: (§1)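 Rats given test compounds as an oral suspension; 1 h later 1% carrageenan injected into the subplantar region of the right paw. Paw volume read by digital plethysmometer at 1, 2, 3 and 4 h. Reported as mean paw volume (mL) ± SEM with % inhibition; significance p <0.01 / p <0.05. Method after Winter et al.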

[8] = system: Rattus norvegicus; assay: Antiinflammatory activity in rat paw edema model assessed as inhibition of carrageenan-induced paw edema at 50 mg/kg, po administered 1 hr post carrageenan challenge measured after 3 hrs; type: functional; details: in the assay text read “1 hr prior to carrageenan challenge” for “1 hr post carrageenan challenge”
Method in brief: as §1

[9] = system: Rattus norvegicus; assay: Antiinflammatory activity in rat paw edema model assessed as inhibition of carrageenan-induced paw edema at 50 mg/kg, po administered 1 hr post carrageenan challenge measured after 2 hrs; type: functional; details: in the assay text read “1 hr prior to carrageenan challenge” for “1 hr post carrageenan challenge”
Method in brief: as §1

[10] = system: Rattus norvegicus; assay: Antiinflammatory activity in po dosed rat paw edema model assessed as inhibition of carrageenan-induced paw edema […] measured after 4 hrs; type: functional
Method in brief: as §1

[11] = system: Rattus norvegicus; assay: Antiinflammatory activity in po dosed rat paw edema model assessed as inhibition of carrageenan-induced paw edema […] measured after 2 hrs; type: functional
Method in brief: as §1

[12] = system: Rattus norvegicus; assay: Antiinflammatory activity in po dosed rat paw edema model assessed as inhibition of carrageenan-induced paw edema […] measured after 1 hr; type: functional
Method in brief: as §1

[13] = system: Rattus norvegicus; assay: Antiinflammatory activity in po dosed rat paw edema model assessed as inhibition of carrageenan-induced paw edema […] measured after 3 hrs; type: functional
Method in brief: as §1

[14] = biological target: c-Jun N-terminal kinase, JNK (Homo sapiens, UniProt P45983+P53779+P45984); assay: Inhibition of JNK (unknown origin); type: protein assay

Mitogen-activated protein kinase 8, sequence (P45983 whole entry): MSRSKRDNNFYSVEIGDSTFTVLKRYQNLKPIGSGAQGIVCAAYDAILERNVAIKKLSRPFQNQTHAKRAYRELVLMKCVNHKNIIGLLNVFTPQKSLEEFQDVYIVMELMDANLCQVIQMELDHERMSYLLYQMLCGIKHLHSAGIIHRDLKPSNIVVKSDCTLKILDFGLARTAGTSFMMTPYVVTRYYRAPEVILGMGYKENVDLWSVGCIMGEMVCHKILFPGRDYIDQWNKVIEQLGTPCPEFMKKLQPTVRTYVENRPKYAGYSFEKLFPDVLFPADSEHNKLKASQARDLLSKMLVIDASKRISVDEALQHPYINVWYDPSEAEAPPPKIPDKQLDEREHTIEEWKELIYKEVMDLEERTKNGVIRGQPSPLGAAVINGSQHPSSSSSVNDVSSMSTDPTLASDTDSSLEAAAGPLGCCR

SMILES	inhibition (INH) [1] [%]	IC50 [2] [µM]	inhibition (INH) [3] [%]	inhibition (INH) [4] [%]	inhibition (INH) [5] [%]	other results
COc1ccc(CNC(=O)c2cc(-c3ccccc3)[nH]n2)cc1OC	54.83	5.8	46.59	24.8	43.24	
Cc1cc(C)c(NC(=O)c2cc(-c3ccccc3)[nH]n2)c(C)c1	53.65	11.9	45.6	26.8	44.24	
COc1ccc(CNC(=O)c2cc(-c3ccccc3)[nH]n2)cc1	41.93	6.1	39.77	16.46	32.43	
O=C(O)Cc1ccccc1Nc1c(Cl)cccc1Cl [DICLOFENAC SODIUM]						inhibition in vivo at 50 mg/kg [6]: 51%; inhibition in vivo at 50 mg/kg [7]: 23%; inhibition in vivo at 50 mg/kg [8]: 47%; inhibition in vivo at 50 mg/kg [9]: 36%
COc1ccc(-c2cc(NC(=O)c3cc(-c4ccccc4)[nH]n3)no2)cc1	68.81	3.2	72.72	71.66	90.54	
O=C(NCc1ccco1)c1cc(-c2ccccc2)[nH]n1	73.11	2.8	81.81	66.33	91.89	
O=C(Nc1cc(Cl)ccc1Cl)c1cc(-c2ccccc2)[nH]n1	31.02	6.2	40.16	18.9	45.47	
CC(=O)c1cccc(NC(=O)c2cc(-c3ccccc3)[nH]n2)c1	41.3	6.9	56.7	56.8	74.32	
CC(NC(=O)c1cc(-c2ccccc2)[nH]n1)c1cccc2ccccc12 (configuration not stated)						inhibition (INH) [10]: 50.64%; inhibition (INH) [11]: 73.86%; inhibition (INH) [12]: 61.29%; inhibition (INH) [13]: 74.32%
O=C(Nc1nccs1)c1cc(-c2ccccc2)[nH]n1	45.31	6.8	51.06	31.4	54.65	
CC(C)(C)c1cc(NC(=O)c2cc(-c3ccccc3)[nH]n2)no1	68.6		70.6	41.7	52.8	
O=C(Nc1ccccc1)c1cc(-c2ccccc2)[nH]n1	32.48	9.6	35.02	30.58	45.64	
O=C(NCc1ccc(Cl)c(Cl)c1)c1cc(-c2ccccc2)[nH]n1	45.16	5.8	44.31	10.11	27.02	
O=C(NC1CC1)c1cc(-c2ccccc2)[nH]n1	69.89	6.2	85.22	55.87	88.13	
O=C(NCc1ccc(F)cc1)c1cc(-c2ccccc2)[nH]n1	67.86	2.9	70.27	54.66	75.27	
O=C(Nc1ccccn1)c1cc(-c2ccccc2)[nH]n1	33.3	8.9	79.54	64.26	81.08	
O=C(Nc1ccc2[nH]c(S)nc2c1)c1cc(-c2ccccc2)[nH]n1	94.62	2.9	95.45	74.15	91.62	
c1ccc2c(-c3ccncc3)n[nH]c2c1						pIC50 [14]: 5.8
O=C(NCc1ccccc1)c1cc(-c2ccccc2)[nH]n1	35.48	9.1	53.4	25.66	48.64	
COc1ccc(NC(=O)c2cc(-c3ccccc3)[nH]n2)cc1	33.3	8.1	79.54	66.44	81.08	
O=C(Nc1ccc(O)cc1)c1cc(-c2ccccc2)[nH]n1	22.11		43.24	16.64	23.28	
O=C(Nc1ccc(Br)cc1)c1cc(-c2ccccc2)[nH]n1	42.16	5.9	46.31	38.22	51.4	
O=C(Nc1ccc(Cl)c(F)c1)c1cc(-c2ccccc2)[nH]n1	68.81	3.1	72.7	64.22	90.54	
O=C(Nc1ccc([N+](=O)[O-])cc1)c1cc(-c2ccccc2)[nH]n1	89.24	9.8	94.31	68.7	92.56	
